Assay outcomes as filed in PubChem BioAssay.
Hits are enriched below; roughly 1.9% of the tested compounds scored in any of these assays.
UCH37 inh: human UCH37 deubiquitinating enzyme inhibition; Q9Y5K5; purified proteasome/UCH37, Ub-AMC cleavage fluorescence; inhibition, % (no concentration beside the values); hit rate 0.33% among 330,000; AID 588478;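 active = mean inhibition over replicate wells above about 20%, limit read from the data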
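System: Proteasome-associated human UCH37 deubiquitinase; Input: 0.15 nM proteasome in added enzyme buffer; Also added: Ub-AMC substrate from 1 µM stock; Incubation: 30 min compound-proteasome preincubation then 25 min substrate reaction, room temperature; Detection: fluorescence, ex 355 nm, em 460 nm; Read-out: % inhibition of Ub-AMC cleavage fluorescence; Benchmarks: no-proteasome and no-compound wells.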
Yeast superoxide: yeast age-related superoxide inhibition as caloric restriction mimetic. S. cerevisiae aged cells, superoxide DHE fluorescence; active compounds read low. superoxide response (% of plate mean), % at 10 µM. hit rate 0.18% among 330,000;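 active = superoxide response under a set limit, about three screen SD below normal, cut at about 65% in these data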;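 also: yeast aged for seven days with compound at 30 °C before DHE staining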
PG9 Ab binder: binds the HIV-1 gp120 antibody PG9 | TR-FRET gp120-PG9 antibody binding | inhibition, % at 6.7 µM | hit rate 0.43% among 360,000 | AID 624416; in the data active = inhibition above about 8.5%
MIN6 prolif: inducers of beta-cell replication in MIN6 cells; MIN6 cells proliferation, ATPlite luminescence, 48 h; cells starved in 0.2% serum; 100% = growth in 10% serum; proliferation, % at 10 µM; hit rate 0.29% among 330,000; AID 2380;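 active = compounds whose signal lies at least 3.5 SD above the mean of all wells on their plate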
NR1D1 modulator: Rev-erb alpha (human) modulation; P20393; Rev-erbα–FITC-DNA binding, fluorescence polarization, 90 min; activity, % at 10 µM; hit rate 0.79% among 370,000; AID 1259318;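 active = activity above about 14%, limit read from the data; passing the limit was not always enough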
Rce1 inh: inhibitors of yeast Ras-converting enzyme; yeast membranes, quenched prenylated peptide cleavage fluorescence; calls only; hit rate 0.27% among 290,000; AID 2563;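 active = fall in fluorescence gain of 50% or more versus controls, with final raw signal at or below 3038400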
Target sequence (Q03530 whole entry, looked up): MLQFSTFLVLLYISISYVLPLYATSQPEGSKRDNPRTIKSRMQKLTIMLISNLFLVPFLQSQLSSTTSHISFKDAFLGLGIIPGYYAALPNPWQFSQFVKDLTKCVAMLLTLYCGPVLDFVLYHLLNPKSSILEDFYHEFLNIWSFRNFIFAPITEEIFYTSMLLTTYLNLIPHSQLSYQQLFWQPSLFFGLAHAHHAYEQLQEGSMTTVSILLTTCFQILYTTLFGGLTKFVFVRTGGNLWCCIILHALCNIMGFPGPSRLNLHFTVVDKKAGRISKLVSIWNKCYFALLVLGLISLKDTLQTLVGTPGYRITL
PG9 binder conf: PG9 antibody binding, confirmed; shares compounds with PG9 Ab binder; TR-FRET PG9 antibody binding, biochemical; inhibition, % at 6.7 µM; hit rate 90% among 1,500; in the data active = inhibition above about 9%
PGV04 counter: binds control antibody PGV04 in PG9 binder counter-screen. shares compounds with PG9 Ab binder. TR-FRET PGV04 antibody-gp120 binding, biochemical. inhibition, % at 6.7 µM. hit rate 95% among 1,500. AID 651604; in the data active = inhibition above about 9.5%
Hits are given with their value; - = inactive; . = no result given.

SMILES | UCH37 inh | Yeast superoxide | PG9 Ab binder | MIN6 prolif | NR1D1 modulator | Rce1 inh | PG9 binder conf | PGV04 counter
NC(=O)c1c(NC(=O)CSc2nc3c(c(C(F)(F)F)n2)CCc2ccccc2-3)sc2c1CCCC2 | - | - | . | - | - | - | . | .
CC(=NNc1nncc2ccccc12)c1cccc(OC(F)F)c1 | - | . | . | . | . | . | . | .
Cc1ccc(C(=O)Nc2nnc(COc3ccccc3)s2)cc1 | - | - | 25 | - | - | - | 34 | 39
Cc1ccc(/C(O)=C2/C(=O)C(=O)N(c3ccccn3)C2c2ccc(F)cc2)cc1 (stereo not given) | - | - | - | - | - | - | . | .
CCN1C(=C(C#N)C#N)C=Cc2cc(C)ccc21 | - | - | 23 | - | - | - | 20 | 31
CNC(=O)NC(=O)CSc1nc(-c2cccs2)c(C#N)c(=O)[nH]1 | - | . | 58 | - | - | - | 58 | 70
Cn1cc(CNC(=O)c2cc(-c3ccccc3)nc3ccc(Br)cc23)cn1 | - | - | 11 | - | - | - | 14 | 20
N#Cc1c(-c2cccs2)nc(SCc2ccc(Cl)cc2)[nH]c1=O | - | . | 46.9 | - | - | - | 50.0 | 61.2
CCCCc1ccc(S(=O)(=O)NN=C(C)c2ccncc2)cc1 | - | . | . | . | . | . | . | .
COc1ccc(C(=O)NCCNc2nc3ccc(C)cc3cc2C#N)cc1 | - | - | 45 | - | - | - | 12 | 36
N#Cc1cc2nc(O)c(O)nc2cc1[N+](=O)[O-] | - | - | - | - | - | . | . | .
Cc1ccc(-c2cc(C(=O)NCc3cnn(C)c3)c3cc(Br)ccc3n2)cc1 | - | - | 11 | - | - | - | - | 58
CC(=NOCC(=O)OCC(=O)N(C)c1ccccc1)c1ccc2c(c1)OCO2 | - | . | . | . | . | . | . | .
Cc1ccc(C(=O)NN=Cc2cccs2)cn1 | - | . | . | . | . | . | . | .
C[C@H](NC(=O)C[C@@H]1CC[C@H]2[C@@H](COC[C@H](O)CN2Cc2ccc(C(F)(F)F)cc2)O1)c1ccccc1 | . | . | 8.8 | . | - | . | 14 | 19
Cc1nnc(NC(=O)c2ccc(-c3ccc(Cl)cc3)o2)s1 | - | - | 11 | - | - | - | 13 | 27
Cc1ccc(NC(=O)C2CCCN(c3ncccn3)C2)cc1C (stereo not given) | - | - | - | - | - | - | . | .
c1ccc(-c2nc(N3CCOCC3)cc(N3CCOCC3)n2)cc1 | - | - | - | - | - | - | . | .
CCOc1ccccc1-c1nc(C(N)=O)c2[nH]c(=O)n(-c3ccccc3)c2n1 | - | - | 19 | - | - | - | 28 | 58
COc1ccccc1-c1nc(SCC(=O)NCc2ccco2)c2c(=O)n(C)c(=O)n(C)c2n1 | - | - | 28 | - | - | - | 26 | 30
CCOc1ccc(NC(=O)Nc2nc3ccc(S(C)(=O)=O)cc3s2)cc1 | - | - | 14 | - | - | - | 19 | 22
Cc1ccccc1C(=O)NNC1=NCCC1 | - | - | - | - | - | . | . | .
Cc1c(-c2ccc(Cl)cc2)[n+](=O)c2c(n1[O-])CCCC2 | - | - | - | - | - | - | . | .
O=C(Nc1cc([N+](=O)[O-])ccc1Cl)C(Sc1ccccc1)c1ccccc1 (stereo not given) | - | - | - | - | - | - | . | .
Cc1ccc(C(=O)C2=C(O)C(=O)N(Cc3cccnc3)C2c2cccc(Oc3ccccc3)c2)o1 (stereo not given) | . | - | 48 | - | - | - | 47 | 54
SMILES | UCH37 inh | Yeast superoxide | PG9 Ab binder | MIN6 prolif | NR1D1 modulator | Rce1 inh | PG9 binder conf | PGV04 counter
Cc1ccc(COc2ccc(C=NNC(=O)c3ccc(CN4CCOCC4)cc3)cc2)cc1 | - | . | . | . | . | . | . | .
COc1ccc(C(=O)Nc2ccc(Cl)cc2C(=O)NCc2ccco2)cc1 | - | - | 11 | - | - | - | - | 17
CCOC(=O)c1cccc2c1-c1ccccc1C2=NO | - | . | . | . | . | . | . | .
Cc1ccc(C(=O)Nc2cccc(C(=O)NN=Cc3ccc(F)cc3)c2)cc1 | - | . | . | . | . | . | . | .
COC(=O)c1cc2sc(Cl)cc2n1CC(=O)NCCC(C)C | - | - | 11 | - | - | - | 20 | 24
CSc1nc(-c2cccs2)c(C#N)c(=O)[nH]1 | . | - | 49.0 | - | - | - | 54.9 | 68.1
COc1ccc2c(c1)C(C)CC(C)(C)N2C(=O)CSc1ncn[nH]1 (stereo not given) | - | - | 15.7 | - | - | . | 10.9 | 15.1
